In ChEMBL document CHEMBL1124700, “1,4-Dihydronaphthoquinones, hydroindoloquinones, benzofurans, and benzothiophenes as inhibitors of 5-lipoxygenase. Synthesis and structure-activity studies” (J Med Chem, 1990):

Legend:
[1] = organism: Rattus norvegicus; experiment: In vitro inhibition of LTC4/D4 (leukotriene) production in rat peritoneal mononuclear cells.; format: functional, cell-based
Outline: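 Rat peritoneal mononuclear cells challenged with calcium ionophore A23187 in presence of cysteine. Initial screen at 10 μg/mL, duplicate determinations, expressed as percent of control. IC50 from follow-up testing, interpolated from log dose–response plot. LTC4/D4 measured by guinea pig ileum bioassay (atropinized, mepyramine-treated) or, later, LTC4-selective radioimmunoassay.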

[2] = molecular target: T1, Polyunsaturated fatty acid 5-lipoxygenase (Rattus norvegicus) (UniProt P12527); experiment: Ex vivo inhibition of LTB4 production in rat blood following 50 mg/kg p.o.; format: functional, organism-based; design: dose 50 mg/kg; conditions: at 50 mg/kg
T1 sequence (whole entry): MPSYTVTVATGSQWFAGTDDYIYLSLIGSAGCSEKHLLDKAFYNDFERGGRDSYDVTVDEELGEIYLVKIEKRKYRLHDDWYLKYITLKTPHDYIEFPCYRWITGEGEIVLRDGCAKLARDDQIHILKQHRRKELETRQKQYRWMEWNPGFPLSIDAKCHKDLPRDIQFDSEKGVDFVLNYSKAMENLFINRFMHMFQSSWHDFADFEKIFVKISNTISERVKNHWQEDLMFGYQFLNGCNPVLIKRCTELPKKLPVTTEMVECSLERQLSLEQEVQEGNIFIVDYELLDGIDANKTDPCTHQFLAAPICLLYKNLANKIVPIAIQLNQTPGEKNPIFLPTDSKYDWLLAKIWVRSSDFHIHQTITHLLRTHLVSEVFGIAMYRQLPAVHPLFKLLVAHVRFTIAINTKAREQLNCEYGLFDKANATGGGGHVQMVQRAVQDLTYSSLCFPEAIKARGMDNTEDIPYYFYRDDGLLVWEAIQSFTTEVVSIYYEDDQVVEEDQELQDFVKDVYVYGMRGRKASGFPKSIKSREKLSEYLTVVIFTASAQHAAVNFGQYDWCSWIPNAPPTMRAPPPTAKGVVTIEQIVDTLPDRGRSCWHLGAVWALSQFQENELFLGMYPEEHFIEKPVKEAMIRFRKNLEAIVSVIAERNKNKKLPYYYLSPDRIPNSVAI
Outline: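 Male Sprague-Dawley rats (225–275 g), fasted 18 h, given test compound orally at 50 mg/kg; controls got vehicle; five rats per compound. At 2 h, anesthetized; heparinized blood from vena cava. Blood (1.0 mL) stimulated with A23187 (30 μM), 30 min, 37 °C; plasma LTB4 by radioimmunoassay. Percent inhibition from mean treated vs mean control; Wilcoxon rank sum.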

[3] = organism: Rattus norvegicus; experiment: Ex vivo inhibition of LTB4 production was determined; format: functional, organism-based
Outline: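 Male Sprague-Dawley rats (225–275 g), fasted 18 h, given 50 mg/kg orally in 1.0 mL solution; controls received 1.0 mL vehicle; five rats per compound. Heparinized vena cava blood taken 2 h post-dose under anesthesia; 1.0 mL stimulated with A23187 (30 μM) 30 min at 37 °C. Plasma LTB4 by radioimmunoassay; percent inhibition from group mean vs control mean; Wilcoxon rank sum statistics.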

[4] = Rattus norvegicus, read-out: IC50

SMILES	IC50 [1, 4] [nM]	other results
CCCCc1c(CCCC)c(OC(C)=O)c2ccccc2c1OC	6020	inhibition [2]: 29.2%
CCc1c(CC)c(OC(C)=O)c2c(C)c(C)cc(C)c2c1OC	15700	inhibition [2]: 14.7%
CCOC(=O)c1c(-c2ccccc2)c(OC(C)=O)c2ccccc2c1OC	5810	
CCCCC1=CC(=O)c2sccc2C1=O	23500	
CCc1c(CC)c(OC(C)=O)c2c(C)ccc(C)c2c1OC	13000	inhibition [2]: 50.6%
CCCCc1cc(OC)c2c(C)ccc(C)c2c1OC(C)=O	7350	inhibition [2]: 19.1%
CCOc1c(C(C)O)c(OC)c2ccccc2c1OC (stereo unspecified)	86000	
COc1c(-c2ccccc2)c(-c2ccccc2)c(OC(C)=O)c2ccccc12	11000	
CCOC(=O)c1c(CC)c(OC)c2ccccc2c1OC(C)=O	3760	
CCCCc1cc(OC)c2c(C)cc(C)c(C)c2c1OC(C)=O	11900	inhibition [2]: 35.4%
CCCCC1=CC(=O)c2ccccc2C1=O	2240	
CCCCc1cc(OC)c2ccccc2c1O	1470	
CCCCc1cc(OC)c2ccccc2c1OC	40900	
CCCc1c(CCC)c(OC(C)=O)c2ccccc2c1OC	1430	
COc1c(-c2ccccc2)c(-c2ccccc2)c(O)c2ccoc12	4390	
COc1c(-c2ccccc2)c(-c2ccccc2)c(OC(C)=O)c2ccn(C)c12		IC50 [1]: Not Active
CCCCC1=CC(=O)c2occc2C1=O	2050	
COc1cc(-c2ccccc2)c(O)c2ccoc12	2200	
CCc1c(CC)c(OC(C)=O)c2c(C)c(C)c(C)c(C)c2c1OC	37300	inhibition [2]: -4.9%
COc1cc(-c2ccccc2)c(OC(C)=O)c2ccn(C)c12	3860	
O=C1C=CC(=O)c2ccccc21		IC50 [3]: < 20000 nM
CCOc1c(C(C)O[Si](C)(C)C(C)(C)C)c(OC(C)=O)c2ccccc2c1OC (stereo unspecified)	23900	
CCCCc1cc(OC)c2c(C)c(C)c(C)c(C)c2c1OC(C)=O	44000	inhibition [2]: 41.2%
CCCCc1cc(OC)c2occc2c1O	11900	
CCCCCc1c(C(=O)OCC)c(OC(C)=O)c2ccccc2c1OC	8920	
CCc1c(CC)c(OC)c2c(ccn2C)c1OC(C)=O	2030	
C=Cc1c(OCC)c(OC)c2ccccc2c1OC		IC50 [1]: Not Active
CCCCc1cccc2c(OC)c(CC)c(CC)c(OC(C)=O)c12	14100	inhibition [2]: 30.5%

Second part, led by results:

IC50 [1, 4] [nM]	SMILES	other results
620	CCCCc1cc(OC)c2c(C)cccc2c1OC(C)=O	inhibition [2]: 31.8%
890	CCc1c(CC)c(OC)c2c(OC)cccc2c1OC(C)=O	
1380	CCCCc1cc(OC)c2ccc(OC)cc2c1OC(C)=O	
760	CCCCc1c(C)c(OC)c2c(ccn2C)c1OC(C)=O	
1250	COc1c(C)c(-c2ccccc2)c(O)c2ccoc12	
1050	CCCCc1cc(OC)c2sccc2c1O	
200	CCCCc1c(C)c(OC)c2ccccc2c1OC(C)=O	
940	CCCCc1ccc2c(OC(C)=O)c(CC)c(CC)c(OC)c2c1	inhibition [2]: 17%
260	CCCCc1cc(OC)c2c(OC)cccc2c1OC(C)=O	inhibition [2]: 17.5%
1150	CCCCc1c(CCCC)c(OC)c2occc2c1O	
1130	CCCCc1c(CC)c(OC(C)=O)c2ccccc2c1OC	
940	CCCCCc1c(C(=O)OCC)c(OC)c2ccccc2c1OC(C)=O	
460	CCCCc1cc(OC)c2sccc2c1OC(C)=O	
990	CCCCc1c(CC)c(OC)c2ccccc2c1OC(C)=O	
690	CCc1c(CC)c(OC(C)=O)c2cc(OC)ccc2c1OC	
720	CCCCc1cc(OC)c2c(ccn2C)c1OC(C)=O	
830	CCc1c(CC)c(OC)c2c(C)cccc2c1OC(C)=O	inhibition [2]: 40.6%
760	CCCCc1c(C)c(OC(C)=O)c2ccn(C)c2c1OC	
110	CCCCc1cc(OC)c2occc2c1OC(C)=O	
440	CCCCc1cc(OC)c2ccccc2c1OC(C)=O [BUNAPROLAST]	inhibition [2]: 61.1%
400	CCc1c(CC)c(OC(C)=O)c2ccccc2c1OC	inhibition [2]: 74.8%
1160	CCOC(=O)c1c(CC)c(OC(C)=O)c2ccccc2c1OC	
480	CCCCc1ccc2c(OC(C)=O)c(CCCC)cc(OC)c2c1	inhibition [2]: 19.2%
